According to PMC11904481 (ESMO Open, 2025):
“And” between values parts separate entries of the source, which are not always exact repeats. Equal values may be shown once.

Tested on: patients with locally advanced unresectable or metastatic, relapsed and/or refractory nonhematological malignancies
Assay: Phase I safety: adverse events
Format: in vivo, human
In short: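 Adverse events were graded by NCI CTCAE v4.03 across three i.v. schedules of the test compound (0.45-11.3 mg/kg; weekly per 28-day cycle, or days 1, 4, 8 ±11, 15 per 21-day cycle). Special-interest events covered retinal dysfunction symptoms and documented retinal disorders. Clustered signs were grouped as 'infusion reaction'. QTc was calculated with the Fridericia correction.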

With `O=C1Nc2cc3[nH]nc(-c4ccncc4)c3cc2CN1Cc1ccccc1` [KO-947] the “deaths due to treatment-related TEAEs” value (all schedules) was “No deaths”, the “dose interruptions due to toxicity” value (all schedules) was 14 patients and the “dose reductions due to toxicity” value (all schedules) was 7 patients. The retinal vein occlusion (all schedules) was “no reports”, the “median time to resolution of ocular events” value (cycle 1, range, 0-114 days) was 3 days and the AESI blurred vision (schedule 3) was 33%. For the same molecule, the “grade ≥3 TEAE: infusion-related reaction” value (schedule 3) was 7%, the “grade ≥3 TEAE: respiratory tract infection” value (schedule 3) was 7% and the “patients discontinued owing to AEs” value (schedule 3) was 15%. For the same molecule, the “patients with at least one AESI” value (schedule 3) was 82%, the “patients with grade ≥3 TEAEs” value (schedule 3) was 67% and the “patients with grade ≥3 treatment-related TEAEs” value (schedule 3) was 15%. For the same molecule, the “treatment-related QTc prolongation” value (schedule 3) was 11%, the treatment-related blurred vision (schedule 3) was 33.3% and 33% and the treatment-related dyspepsia (schedule 3) was 11%. For the same molecule, the treatment-related macular edema (schedule 3) was 15%, the treatment-related photopsia (schedule 3) was 15% and the treatment-related retinal detachment (schedule 3) was 15%. The treatment-related vitreous floaters (schedule 3) was 11%, the “AESI: Blurred vision” value (schedule 3 cohort 1, 3.6 mg/kg) was 0 n (%) and the “AESI: Detachment of retinal pigment epithelium” value (“AESI: Detachment” for short) (schedule 3 cohort 1, 3.6 mg/kg) was 0 n (%). The “AESI: Eye disorders” value (schedule 3 cohort 1, 3.6 mg/kg) was 2 (67) n (%), the “AESI: Macular edema” value (schedule 3 cohort 1, 3.6 mg/kg) was 0 n (%) and the “AESI: Patients with ≥1 AE” value (schedule 3 cohort 1, 3.6 mg/kg) was 2 (67) n (%). The “AESI: Photopsia” value (schedule 3 cohort 1, 3.6 mg/kg) was 0 n (%), the “AESI: Retinal detachment” value (schedule 3 cohort 1, 3.6 mg/kg) was 0 n (%) and the “AESI: Subretinal fluid” value (schedule 3 cohort 1, 3.6 mg/kg) was 1 (33) n (%). For the same molecule, the “AESI: Total number of AEs” value (schedule 3 cohort 1, 3.6 mg/kg) was 4 n, the “AESI: Vitreous floaters” value (schedule 3 cohort 1, 3.6 mg/kg) was 2 (67) n (%) and the “Patients with ≥1 treatment-related TEAE” value (schedule 3 cohort 1, 3.6 mg/kg) was 2 (67) n (%). The “Total number of treatment-related TEAEs” value (schedule 3 cohort 1, 3.6 mg/kg) was 11 n, the “Treatment-related TEAE: Blurred vision” value (schedule 3 cohort 1, 3.6 mg/kg) was 0 n (%) and the “Treatment-related TEAE: Dermatitis acneiform” value (schedule 3 cohort 1, 3.6 mg/kg) was 0 n (%). The “Treatment-related TEAE: Diarrhea” value (schedule 3 cohort 1, 3.6 mg/kg) was 0 n (%), the “Treatment-related TEAE: Dyspepsia” value (schedule 3 cohort 1, 3.6 mg/kg) was 0 n (%) and the “Treatment-related TEAE: Infusion-related reaction” value (schedule 3 cohort 1, 3.6 mg/kg) was 0 n (%). The “Treatment-related TEAE: Macular edema” value (schedule 3 cohort 1, 3.6 mg/kg) was 0 n (%), the “Treatment-related TEAE: Photopsia” value (schedule 3 cohort 1, 3.6 mg/kg) was 0 n (%) and the “Treatment-related TEAE: QTc prolongation” value (schedule 3 cohort 1, 3.6 mg/kg) was 0 n (%). The “Treatment-related TEAE: Retinal detachment” value (schedule 3 cohort 1, 3.6 mg/kg) was 0 n (%), the “Treatment-related TEAE: Subretinal fluid” value (schedule 3 cohort 1, 3.6 mg/kg) was 1 (33) n (%) and the “Treatment-related TEAE: Vitreous floaters” value (schedule 3 cohort 1, 3.6 mg/kg) was 2 (67) n (%). For the same molecule, the “AESI: Blurred vision” value (schedule 3 cohort 2, 4.8 mg/kg) was 0 n (%), the “AESI: Detachment” value (schedule 3 cohort 2, 4.8 mg/kg) was 0 n (%) and the “AESI: Eye disorders” value (schedule 3 cohort 2, 4.8 mg/kg) was 2 (67) n (%). For the same molecule, the “AESI: Macular edema” value (schedule 3 cohort 2, 4.8 mg/kg) was 0 n (%), the “AESI: Patients with ≥1 AE” value (schedule 3 cohort 2, 4.8 mg/kg) was 2 (67) n (%) and the “AESI: Photopsia” value (schedule 3 cohort 2, 4.8 mg/kg) was 0 n (%). The “AESI: Retinal detachment” value (schedule 3 cohort 2, 4.8 mg/kg) was 1 (33) n (%), the “AESI: Subretinal fluid” value (schedule 3 cohort 2, 4.8 mg/kg) was 1 (33) n (%) and the “AESI: Total number of AEs” value (schedule 3 cohort 2, 4.8 mg/kg) was 2 n. The “AESI: Vitreous floaters” value (schedule 3 cohort 2, 4.8 mg/kg) was 0 n (%), the “Patients with ≥1 treatment-related TEAE” value (schedule 3 cohort 2, 4.8 mg/kg) was 3 (100) n (%) and the “Total number of treatment-related TEAEs” value (schedule 3 cohort 2, 4.8 mg/kg) was 9 n. For the same molecule, the “Treatment-related TEAE: Blurred vision” value (schedule 3 cohort 2, 4.8 mg/kg) was 0 n (%), the “Treatment-related TEAE: Dermatitis acneiform” value (schedule 3 cohort 2, 4.8 mg/kg) was 0 n (%) and the “Treatment-related TEAE: Diarrhea” value (schedule 3 cohort 2, 4.8 mg/kg) was 1 (33) n (%). For the same molecule, the “Treatment-related TEAE: Dyspepsia” value (schedule 3 cohort 2, 4.8 mg/kg) was 0 n (%), the “Treatment-related TEAE: Infusion-related reaction” value (schedule 3 cohort 2, 4.8 mg/kg) was 0 n (%) and the “Treatment-related TEAE: Macular edema” value (schedule 3 cohort 2, 4.8 mg/kg) was 0 n (%). For the same molecule, the “Treatment-related TEAE: Photopsia” value (schedule 3 cohort 2, 4.8 mg/kg) was 0 n (%), the “Treatment-related TEAE: QTc prolongation” value (schedule 3 cohort 2, 4.8 mg/kg) was 0 n (%) and the “Treatment-related TEAE: Retinal detachment” value (schedule 3 cohort 2, 4.8 mg/kg) was 1 (33) n (%). For the same molecule, the “Treatment-related TEAE: Subretinal fluid” value (schedule 3 cohort 2, 4.8 mg/kg) was 1 (33) n (%), the “Treatment-related TEAE: Vitreous floaters” value (schedule 3 cohort 2, 4.8 mg/kg) was 0 n (%) and the “AESI: Blurred vision” value (schedule 3 cohort 3, 6.4 mg/kg) was 3 (33) n (%). For the same molecule, the “AESI: Detachment” value (schedule 3 cohort 3, 6.4 mg/kg) was 0 n (%), the “AESI: Eye disorders” value (schedule 3 cohort 3, 6.4 mg/kg) was 7 (78) n (%) and the “AESI: Macular edema” value (schedule 3 cohort 3, 6.4 mg/kg) was 1 (11) n (%). The “AESI: Patients with ≥1 AE” value (schedule 3 cohort 3, 6.4 mg/kg) was 7 (78) n (%), the “AESI: Photopsia” value (schedule 3 cohort 3, 6.4 mg/kg) was 1 (11) n (%) and the “AESI: Retinal detachment” value (schedule 3 cohort 3, 6.4 mg/kg) was 1 (11) n (%). The “AESI: Subretinal fluid” value (schedule 3 cohort 3, 6.4 mg/kg) was 2 (22) n (%), the “AESI: Total number of AEs” value (schedule 3 cohort 3, 6.4 mg/kg) was 11 n and the “AESI: Vitreous floaters” value (schedule 3 cohort 3, 6.4 mg/kg) was 0 n (%). The “Patients with ≥1 treatment-related TEAE” value (schedule 3 cohort 3, 6.4 mg/kg) was 8 (89) n (%), the “Total number of treatment-related TEAEs” value (schedule 3 cohort 3, 6.4 mg/kg) was 19 n and the “Treatment-related TEAE: Blurred vision” value (schedule 3 cohort 3, 6.4 mg/kg) was 3 (33) n (%). The “Treatment-related TEAE: Dermatitis acneiform” value (schedule 3 cohort 3, 6.4 mg/kg) was 0 n (%), the “Treatment-related TEAE: Diarrhea” value (schedule 3 cohort 3, 6.4 mg/kg) was 1 (11) n (%) and the “Treatment-related TEAE: Dyspepsia” value (schedule 3 cohort 3, 6.4 mg/kg) was 1 (11) n (%). The “Treatment-related TEAE: Infusion-related reaction” value (schedule 3 cohort 3, 6.4 mg/kg) was 2 (22) n (%), the “Treatment-related TEAE: Macular edema” value (schedule 3 cohort 3, 6.4 mg/kg) was 1 (11) n (%) and the “Treatment-related TEAE: Photopsia” value (schedule 3 cohort 3, 6.4 mg/kg) was 1 (11) n (%). The “Treatment-related TEAE: QTc prolongation” value (schedule 3 cohort 3, 6.4 mg/kg) was 0 n (%), the “Treatment-related TEAE: Retinal detachment” value (schedule 3 cohort 3, 6.4 mg/kg) was 1 (11) n (%) and the “Treatment-related TEAE: Subretinal fluid” value (schedule 3 cohort 3, 6.4 mg/kg) was 2 (22) n (%). The “Treatment-related TEAE: Vitreous floaters” value (schedule 3 cohort 3, 6.4 mg/kg) was 0 n (%), the “AESI: Blurred vision” value (schedule 3 cohort 4, 7.2 mg/kg) was 1 (33) n (%) and the “AESI: Detachment” value (schedule 3 cohort 4, 7.2 mg/kg) was 1 (33) n (%). The “AESI: Eye disorders” value (schedule 3 cohort 4, 7.2 mg/kg) was 3 (100) n (%), the “AESI: Macular edema” value (schedule 3 cohort 4, 7.2 mg/kg) was 1 (33) n (%) and the “AESI: Patients with ≥1 AE” value (schedule 3 cohort 4, 7.2 mg/kg) was 3 (100) n (%).
